In ChEMBL document CHEMBL1157342, “Isolation of gelsedine-type indole alkaloids from Gelsemium elegans and evaluation of the cytotoxic activity of gelsemium alkaloids for A431 epidermoid carcinoma cells” (J Nat Prod, 2006):

The compounds below were run on A-431 (assay: Cytotoxicity against human A431 cells after 48 hrs by trypan blue test). Conditions: A-431, 48 h.
Type: functional, cell-based
Summary of the method: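 A431 human epidermoid carcinoma cells were grown at 5% CO2, 37 °C, seeded in 12-well plates at 1 × 10^5 cells/well and treated at semiconfluence (about 5 × 10^5 cells/well). DMSO stocks (100 mM) were diluted in serum-free RPMI-1640 to 10 nM–100 µM final, with DMSO below 0.1%. After 48 h, cells were counted in a Bürker-Türk chamber with trypan blue. Survival was expressed as % of untreated control. EC50 was taken from three independent experiments, mean ± SEM.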

**Q.** With `C/C=C1\CN(C)[C@H]2C[C@@]3(C(=O)N(OC)c4cc(OC)ccc43)[C@H]3C[C@@H]1[C@@H]2CO3` as the compound, how does the EC50 read?
**A.** > 100 µM

**Q.** Which EC50 does the source give for `CCC1=N[C@H]2C[C@@]3(C(=O)N(OC)c4ccccc43)[C@@H]3OC[C@H]2[C@H]1[C@H]3O` here?
**A.** > 100 µM

**Q.** With `CCC1=N[C@H]2C[C@@]3(C(=O)N(OC)c4ccccc43)[C@@H]3OC[C@H]2[C@H]1[C@H]3OC(C)=O` as the compound, how does the EC50 read?
**A.** 0.25 µM

**Q.** With `C/C=C1\CN2[C@H]3Cc4c([nH]c5ccccc45)[C@@H]2C[C@@H]1C3(CO)C(=O)OC` (some centres undefined) as the compound, how does the EC50 read?
**A.** > 100 µM

**Q.** How did the EC50 turn out when `CCC1=N[C@H]2C[C@@]3(C(=O)N(OC)c4ccccc43)[C@@H]3OC[C@H]2[C@@]1(O)[C@H]3OC(C)=O` was run?
**A.** 36 µM

**Q.** `CCC1=N[C@H]2C[C@@]3(C(=O)N(OC)c4cc(OC)ccc43)[C@@H]3OC[C@H]2[C@H]1[C@H]3O` was tested. Which EC50 did it give?
**A.** > 100 µM

**Q.** Which EC50 does the source give for `CCC1=N[C@H]2C[C@@]3(C(=O)N(OC)c4ccccc43)[C@@H]3OC[C@H]2[C@@]1(O)[C@H]3O` here?
**A.** 1.3 µM

**Q.** With `CC[C@H]1N[C@H]2C[C@@]3(C(=O)N(OC)c4ccccc43)[C@H]3C[C@@H]1[C@@H]2CO3` [GELSEDINE] as the compound, how does the EC50 read?
**A.** 0.35 µM

**Q.** Which EC50 does the source give for `CC[C@H]1N[C@H]2C[C@@]3(C(=O)N(OC)c4cc(OC)ccc43)[C@H]3C[C@@H]1[C@@H]2CO3` [GELSEMICINE] here?
**A.** 0.75 µM

**Q.** With `C=C[C@]12CN(C)[C@@H]3[C@H]4CO[C@H](C[C@H]41)[C@]1(C(=O)Nc4ccccc41)[C@@H]32` [GELSEMINE] as the compound, how does the EC50 read?
**A.** > 100 µM

**Q.** Which EC50 does the source give for `CCC(=O)[C@]12N[C@H]3C[C@@]4(C(=O)N(OC)c5ccccc54)[C@H](OC[C@H]31)[C@@H]2O` [GELSEMOXONINE] here?
**A.** > 100 µM

**Q.** With `CCC1=N[C@H]2C[C@@]3(C(=O)N(OC)c4ccccc43)[C@H]3C[C@@H]1[C@@H]2CO3` [GELSENICINE] as the compound, how does the EC50 read?
**A.** 37 µM

**Q.** For `C/C=C1\CN(C)[C@H]2C[C@@]3(C(=O)N(OC)c4ccccc43)[C@H]3C[C@@H]1[C@@H]2CO3` [HUMANTENINE], which EC50 is on record?
**A.** > 100 µM

**Q.** With `C=C[C@@]12CN(C)[C@H]3C[C@]14C(=Nc1ccccc14)[C@@H]1C[C@@H]2[C@@H]3CO1` [KOUMINE] as the compound, how does the EC50 read?
**A.** > 100 µM
